From ChEMBL document CHEMBL4673194 (RSC Med Chem, 2021)
Activity calls are given as the source filed them. The rule behind the calls is not given here.

Tests used:
[1] = biological target: T1, Enoyl-[acyl-carrier-protein] reductase [NADH] (Mycobacterium tuberculosis) (UniProt P9WGR1); experiment: Inhibition of Mycobacterium tuberculosis InhA at 50 uM using DD-CoA as substrate relative to control
T1 sequence (whole entry): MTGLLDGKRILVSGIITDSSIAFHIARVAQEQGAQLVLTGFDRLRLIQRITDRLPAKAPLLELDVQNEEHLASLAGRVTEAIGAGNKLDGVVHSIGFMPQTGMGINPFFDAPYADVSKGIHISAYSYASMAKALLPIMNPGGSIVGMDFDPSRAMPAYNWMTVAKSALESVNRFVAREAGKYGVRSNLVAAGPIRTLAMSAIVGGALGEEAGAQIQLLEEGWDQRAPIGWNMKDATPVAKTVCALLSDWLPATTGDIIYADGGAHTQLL
How it was run: (§1)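 Wild-type InhA (100 nM) starts the reaction with 25 μM trans-2-dodecenoyl-CoA and 250 μM NADH in 30 mM PIPES, 150 mM NaCl, pH 6.8. Compound is present at a fixed 40 or 50 μM. Initial velocity is compared with a no-inhibitor control and expressed as percent inhibition.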

Vero = experiment: Cytotoxicity against African green monkey Vero cells assessed as reduction in cell viability incubated for 48 hrs by neutral red assay; type: cell-based; conditions: Chlorocebus sabaeus
How it was run: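 Vero cells grown in MEM with 10% heat-inactivated FCS, 0.15% NaHCO3, penicillin and streptomycin at 37 °C, 5% CO2. Seeded at 25 000 cells per well, 24 h, then compound for 48 h. Viable cells by neutral red uptake. IC50 from log plots of growth inhibition against concentration. Doxorubicin positive control, DMSO vehicle control. Top concentration 20 μM.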

[2] = system: Mycobacterium tuberculosis; experiment: Antitubercular activity against Mycobacterium tuberculosis H37Rv assessed as reduction in microbial growth incubated for 5 days by visual inspection method; type: functional; conditions: 120 h, time 5 day
How it was run: (§2)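 Two-fold serial dilution in Middlebrook 7H9-ADS-Gly broth, final concentrations 20 down to 1.25 μM, from DMSO stocks. Inoculated with about 10^6 CFU of mid-log H37Rv, incubated 37 °C for five days. Turbidity recorded visually, then MTT added. MIC is the lowest concentration preventing growth (yellow colour). Three biological repeats, each in technical duplicate; rifampicin control.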

Leishmania donovani = experiment: Antileishmanial activity against promastigote form of Leishmania donovani S1 Sudan assessed as reduction in parasite growth incubated for 72 hrs by alamar blue assay; type: functional, organism-based
How it was run: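 S1 Sudan promastigotes kept at 26 °C in RPMI-1640 (no bicarbonate or pyruvate) with 10% FBS, subcultured twice weekly. Compounds added to promastigotes at 2 × 10^6 cells per mL at final 40, 8 and 1.6 μg mL−1, 72 h at 26 °C. Growth read by Alamar blue. IC50 from non-linear dose–response logistic regression. Triplicate. Pentamidine and amphotericin B standards.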

[3] = system: Mycobacterium tuberculosis; experiment: Antitubercular activity against Mycobacterium tuberculosis H37Rv assessed as reduction in microbial growth incubated; type: functional; how it was run: as §2
[4] = system: Mycobacterium tuberculosis; experiment: Antitubercular activity against Mycobacterium tuberculosis H37Rv assessed as reduction in microbial growth incubated for 5 to 7 days by inverted plate count method; type: functional; conditions: time 5-7 day
[5] = biological target: T1, Enoyl-[acyl-carrier-protein] reductase [NADH] (Mycobacterium tuberculosis); experiment: Inhibition of Mycobacterium tuberculosis InhA at 40 uM using DD-CoA as substrate relative to control; how it was run: as §1
[6] = Lipophilicity, log P of the compound; type: physicochemical; conditions: octanol/water
[7] = biological target: T1, Enoyl-[acyl-carrier-protein] reductase [NADH] (Mycobacterium tuberculosis); experiment: Inhibition of recombinant Mycobacterium tuberculosis InhA expressed in Escherichia coli BL21 using DD-CoA as substrate by UV-Vis spectrophotometry; conditions: time 5.0 min
[8] = system: Mycobacterium tuberculosis; experiment: Antitubercular activity against Mycobacterium tuberculosis H37Rv assessed as reduction in microbial growth incubated for 1 week by MTT assay; type: functional; conditions: 168 h, time 1 weeks

SMILES	IC50 (Vero)	MIC99 [2]	IC50 (Leishmania donovani)	other results
CCCc1cn(Cc2ccccc2O)nn1	> 20 µM	20 µM	> 60 µM	inhibition [1]: 92%
Cc1ccccc1Oc1ccc(Cn2cc(-c3ccccc3)nn2)cc1O				MIC [3]: ≤ 11.1 µM
CCCCCCCCc1ccc(Oc2ccccc2)c(O)c1				MIC [4]: 1.9 µM
CCCCCc1c(CO)nnn1Cc1ccc2ccccc2c1	> 20 µM	> 100 µM	31.4 µM	inhibition [1]: inactive
CCCCCc1cn(Cc2ccccc2O)nn1	> 20 µM	20 µM	> 60 µM	inhibition [1]: inactive
Oc1cc(Cl)ccc1Oc1ccc(Cl)cc1Cl [TRICLOSAN]		43 µM		
CC(C)=CCC/C(C)=C/Cn1cc(COc2ccccc2O)nn1	> 20 µM	> 100 µM	51.9 µM	inhibition [5]: inactive
C[C@@H]1[C@H](O)[C@@H](C)/C=C/C=C/C=C/C=C/C=C/C=C/C=C/[C@H](O[C@@H]2O[C@H](C)[C@@H](O)[C@H](N)[C@@H]2O)C[C@@H]2O[C@](O)(C[C@@H](O)C[C@@H](O)[C@H](O)CC[C@@H](O)C[C@@H](O)CC(=O)O[C@H]1C)C[C@H](O)[C@H]2C(=O)O [AMPHOTERICIN B]			0.11 µM	
CCc1cn(Cc2ccc(Oc3ccccc3C#N)c(O)c2)nn1				MIC [3]: 2.02 µM
CCCCCCCCCCCCCn1cc(COc2ccccc2O)nn1	> 20 µM	> 100 µM	13.4 µM	inhibition [5]: 63%; logP [6]: 5.67
CCc1cn(Cc2ccc(Oc3ccccc3C)c(O)c2)nn1				MIC [3]: 3.9 µM
CC(C)=CCC/C(C)=C\Cn1cc(COc2ccccc2O)nn1	> 20 µM	> 100 µM	55 µM	inhibition [5]: 85%
Oc1ccccc1Cn1cc(-c2ccccc2)nn1	> 20 µM	20 µM	> 60 µM	inhibition [1]: inactive
CCCCc1cn(Cc2ccc(Oc3ccc(Cl)cc3O)c(Cl)c2)nn1				inhibition [7]: 98%; MIC [8]: 1.5 µM
